# Active and inactive are the calls of the source. The calls are words filed in the database; no cut-off is given here.
# Experiments:
# [1] = test system: THP-1; assay: Effect on NLRP3 expression in LPS-stimulated human THP-1 cells preincubated for 40 mins followed by LPS addition and measured after 3 hrs by Western blot analysis; format: functional, cell-based; details: time 220.0 min
# How it was run: (§1)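 THP-1 cells were given compound for 40 min, then primed with LPS for 3 h. Medium supernatant was analysed for TNF-α. Cell extracts were immunoblotted for pro-IL-1β and NLRP3.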
# [2] = Half life in Sprague-Dawley rat at 10 mg/kg, iv measured up to 24 hrs by LC-MS/MS analysis; format: ADME, organism-based; details: in vivo
# How it was run: (§2)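 Single doses given intravenously (10 mg/kg) or orally (10, 30, 90 mg/kg); plasma levels quantified by LC/MS/MS at multiple time points. Parameters reported as mean values: AUC0–t, CL, Cmax, T1/2, Tmax, and %F based on AUC.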
# [3] = test system: THP-1; assay: Antiinflammatory activity in human THP-1 cells assessed as inhibition of LPS/nigericin-induced IL-1beta secretion in LPS stimulation followed by pretreatment for 40 min before induced with nigericin for 40 min measured by western blot analysis; format: functional, cell-based; details: time 80.0 min
# How it was run: (§3)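 PMA-differentiated THP-1 cells were primed with LPS, exposed to graded compound doses for 40 min, then given nigericin for 40 min. Supernatants were immunoblotted for IL-1β and caspase-1. Cell extracts were immunoblotted for NLRP3, pro-IL-1β and pro-caspase-1.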
# [4] = Half life in Sprague-Dawley rat at 10 mg/kg, po measured up to 24 hrs by LC-MS/MS analysis; format: ADME, organism-based; details: in vivo; how it was run: as §2
# [5] = AUC (0 to t) in Sprague-Dawley rat at 10 mg/kg, iv measured up to 24 hrs by LC-MS/MS analysis; format: ADME, organism-based; parameters: route intravenous, dose 10 mg/kg, time <=24; details: in vivo; how it was run: as §2
# [6] = biological target: NACHT, LRR and PYD domains-containing protein 3 (Homo sapiens) (UniProt Q96P20); assay: Binding affinity to NLRP3 in LPS stimulated human THP-1cells assessed as prevention of pronase-mediated protein degradation at 0.01 to 1mM incubated 50 mins before pronase treatment by label-free DARTS assay
# How it was run: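 Drug affinity responsive target stability: THP-1 lysates were incubated with compound (0.01–1 mM), then digested with pronase. NLRP3 remaining was detected by immunoblot.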
# [7] = Cmax in Sprague-Dawley rat at 10 mg/kg, iv measured up to 24 hrs by LC-MS/MS analysis; format: ADME, organism-based; parameters: route intravenous, dose 10 mg/kg, time <=24; details: in vivo; how it was run: as §2
# [8] = biological target: NACHT, LRR and PYD domains-containing protein 3 (Homo sapiens) (UniProt Q96P20); assay: Inhibition of NLRP3 in human THP-1cells assessed as increase in thermal stability at 100 uM by cellular thermal shift assay
# [9] = test system: THP-1; assay: Antiinflammatory activity in human THP-1 cells assessed as inhibition of LPS-induced IL-1beta secretion in LPS stimulation for 3 hrs followed by pretreatment at 2uM for 40 min before induced with nigericin for 40 min measured by ELISA; format: functional; details: THP-1, 1.333 h, time 80 min
# How it was run: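 THP-1 cells (2 × 10^5 cells/mL) differentiated with PMA (100 ng/mL) for 24 h. Next day, primed with LPS (1 μg/mL) for 3 h, then compound for 40 min, then nigericin (10 μM) for 40 min. IL-1β in supernatant measured by ELISA; % inhibition as mean ± SD of three independent experiments. The single-concentration screen used 2 μM.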
# [10] = biological target: NACHT, LRR and PYD domains-containing protein 3 (Homo sapiens) (UniProt Q96P20); assay: Inhibition of NLRP3 inflammasome activation in LPS/nigericin-treated human THP-1 cells assessed as LPS-induced IL-1beta secretion in LPS stimulation followed by pretreatment for 40 min before induced with nigericin for 40 min measured by western blot analysis; format: cell-based; details: time 80.0 min; how it was run: as §3
# [11] = Tmax in Sprague-Dawley rat at 10 mg/kg, iv measured up to 24 hrs by LC-MS/MS analysis; format: ADME, organism-based; details: in vivo; how it was run: as §2
# [12] = Half life in Sprague-Dawley rat at 30 mg/kg, po measured up to 24 hrs by LC-MS/MS analysis; format: ADME, organism-based; details: in vivo; how it was run: as §2
# [13] = AUC (0 to t) in Sprague-Dawley rat at 10 mg/kg, po measured up to 24 hrs by LC-MS/MS analysis; format: ADME, organism-based; parameters: route oral, dose 10 mg/kg, time <=24; details: in vivo; how it was run: as §2
# [14] = Oral bioavailability in Sprague-Dawley rat at 10 mg/kg measured up to 24 hrs by LC-MS/MS analysis; format: ADME, organism-based; details: in vivo; how it was run: as §2
# [15] = biological target: NLR family CARD domain-containing protein 4 (Homo sapiens) (UniProt Q9NPP4); assay: Inhibition of NLRC4 inflammasome activation in LPS-induced human THP-1 cells at 3 to 5uM for 40 mins followed by flagellin stimulation for 6 h by ELISA; format: cell-based
# [16] = AUC (0 to t) in Sprague-Dawley rat at 30 mg/kg, po measured up to 24 hrs by LC-MS/MS analysis; format: ADME, organism-based; parameters: route oral, dose 30 mg/kg, time <=24; details: in vivo; how it was run: as §2
# [17] = test system: THP-1; assay: Effect on IL-1beta expression in LPS-stimulated human THP-1 cells at 1 uM preincubated for 40 mins followed by LPS stimulation and measured after 3 hrs by Western blot analysis; format: functional, cell-based; details: time 220.0 min; how it was run: as §1
# [18] = biological target: T1, Interferon-inducible protein AIM2 (Homo sapiens) (UniProt O14862); assay: Inhibition of AIM2 inflammasome activation in LPS-induced human THP-1 cells at 3 to 5uM for 40 mins followed by […] stimulation for 6 h by ELISA; format: cell-based
# T1 sequence (whole entry): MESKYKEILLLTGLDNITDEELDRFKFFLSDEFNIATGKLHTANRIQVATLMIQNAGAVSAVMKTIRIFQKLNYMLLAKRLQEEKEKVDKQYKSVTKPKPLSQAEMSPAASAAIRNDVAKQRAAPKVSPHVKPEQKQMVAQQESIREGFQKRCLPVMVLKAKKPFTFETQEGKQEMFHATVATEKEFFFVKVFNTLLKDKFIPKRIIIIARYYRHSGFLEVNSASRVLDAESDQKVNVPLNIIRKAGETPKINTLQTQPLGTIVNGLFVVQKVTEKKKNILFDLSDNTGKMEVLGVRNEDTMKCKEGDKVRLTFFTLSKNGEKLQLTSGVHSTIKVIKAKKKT
# [19] = Cmax in Sprague-Dawley rat at 30 mg/kg, po measured up to 24 hrs by LC-MS/MS analysis; format: ADME, organism-based; parameters: route oral, dose 30 mg/kg, time <=24; details: in vivo; how it was run: as §2
# [20] = biological target: T1, Interferon-inducible protein AIM2 (Homo sapiens); assay: Inhibition of AIM2 inflammasome activation in LPS-induced human THP-1 cells at 1 uM for 40 mins followed by […] stimulation for 6 h by ELISA; format: cell-based; details: time 400.0 min
# [21] = Clearance in Sprague-Dawley rat at 10 mg/kg, iv measured up to 24 hrs by LC-MS/MS analysis; format: ADME, organism-based; details: in vivo; how it was run: as §2
# [22] = biological target: NLR family CARD domain-containing protein 4 (Homo sapiens) (UniProt Q9NPP4); assay: Inhibition of NLRC4 inflammasome activation in LPS-induced human THP-1 cells at 1 uM for 40 mins followed by flagellin stimulation for 6 h by ELISA; format: cell-based; details: time 400.0 min
# [23] = test system: THP-1; assay: Effect on NLRP3 expression in LPS-stimulated human THP-1 cells at 1 uM preincubated for 40 mins followed by LPS stimulation and measured after 3 hrs by Western blot analysis; format: functional, cell-based; how it was run: as §1
# [24] = test system: THP-1; assay: Effect on IL-1beta expression in LPS-stimulated human THP-1 cells preincubated for 40 mins followed by LPS addition and measured after 3 hrs by Western blot analysis; format: functional, cell-based; details: time 220.0 min; how it was run: as §1
# [25] = biological target: NACHT, LRR and PYD domains-containing protein 3 (Homo sapiens) (UniProt Q96P20); assay: Inhibition of NLRP3 inflammasome activation in LPS/nigericin-treated human THP-1 cells assessed as blockade of […] caspase 1 p20 in LPS stimulation followed by pretreatment for 40 min before induced with nigericin for 40 min measured by western blot analysis; format: cell-based; details: time 80.0 min; how it was run: as §3
# NACHT, LRR and PYD domains-containing protein 3 (Homo sapiens), sequence (Q96P20 whole entry, the tested form may be a part): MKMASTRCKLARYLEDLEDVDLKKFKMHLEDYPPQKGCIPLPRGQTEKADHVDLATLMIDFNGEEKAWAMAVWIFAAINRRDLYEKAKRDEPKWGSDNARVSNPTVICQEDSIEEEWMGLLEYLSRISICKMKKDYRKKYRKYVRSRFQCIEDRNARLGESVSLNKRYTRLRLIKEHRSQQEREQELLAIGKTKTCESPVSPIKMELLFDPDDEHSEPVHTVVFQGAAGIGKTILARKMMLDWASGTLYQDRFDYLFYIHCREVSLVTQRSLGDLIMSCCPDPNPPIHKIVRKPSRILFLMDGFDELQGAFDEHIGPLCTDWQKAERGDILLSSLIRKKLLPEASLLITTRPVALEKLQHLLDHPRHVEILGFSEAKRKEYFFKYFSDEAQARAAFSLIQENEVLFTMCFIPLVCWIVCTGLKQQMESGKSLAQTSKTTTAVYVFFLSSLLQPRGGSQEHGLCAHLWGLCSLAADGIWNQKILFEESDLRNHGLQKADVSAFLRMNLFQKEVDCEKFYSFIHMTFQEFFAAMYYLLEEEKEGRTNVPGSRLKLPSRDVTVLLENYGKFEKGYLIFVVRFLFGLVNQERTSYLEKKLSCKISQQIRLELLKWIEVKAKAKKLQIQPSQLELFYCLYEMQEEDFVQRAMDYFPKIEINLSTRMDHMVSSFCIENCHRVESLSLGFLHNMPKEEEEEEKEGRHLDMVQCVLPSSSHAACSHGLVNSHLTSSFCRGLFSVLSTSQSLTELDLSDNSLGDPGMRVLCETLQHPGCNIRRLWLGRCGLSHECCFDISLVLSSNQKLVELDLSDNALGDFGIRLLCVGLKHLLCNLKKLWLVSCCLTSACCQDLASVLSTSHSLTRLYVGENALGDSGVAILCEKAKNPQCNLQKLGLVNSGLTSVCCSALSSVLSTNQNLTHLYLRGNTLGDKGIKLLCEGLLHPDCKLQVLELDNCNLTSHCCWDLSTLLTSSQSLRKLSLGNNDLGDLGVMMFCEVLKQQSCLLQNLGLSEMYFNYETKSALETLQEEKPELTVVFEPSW
# NLR family CARD domain-containing protein 4 (Homo sapiens), sequence (Q9NPP4 whole entry, the tested form may be a part): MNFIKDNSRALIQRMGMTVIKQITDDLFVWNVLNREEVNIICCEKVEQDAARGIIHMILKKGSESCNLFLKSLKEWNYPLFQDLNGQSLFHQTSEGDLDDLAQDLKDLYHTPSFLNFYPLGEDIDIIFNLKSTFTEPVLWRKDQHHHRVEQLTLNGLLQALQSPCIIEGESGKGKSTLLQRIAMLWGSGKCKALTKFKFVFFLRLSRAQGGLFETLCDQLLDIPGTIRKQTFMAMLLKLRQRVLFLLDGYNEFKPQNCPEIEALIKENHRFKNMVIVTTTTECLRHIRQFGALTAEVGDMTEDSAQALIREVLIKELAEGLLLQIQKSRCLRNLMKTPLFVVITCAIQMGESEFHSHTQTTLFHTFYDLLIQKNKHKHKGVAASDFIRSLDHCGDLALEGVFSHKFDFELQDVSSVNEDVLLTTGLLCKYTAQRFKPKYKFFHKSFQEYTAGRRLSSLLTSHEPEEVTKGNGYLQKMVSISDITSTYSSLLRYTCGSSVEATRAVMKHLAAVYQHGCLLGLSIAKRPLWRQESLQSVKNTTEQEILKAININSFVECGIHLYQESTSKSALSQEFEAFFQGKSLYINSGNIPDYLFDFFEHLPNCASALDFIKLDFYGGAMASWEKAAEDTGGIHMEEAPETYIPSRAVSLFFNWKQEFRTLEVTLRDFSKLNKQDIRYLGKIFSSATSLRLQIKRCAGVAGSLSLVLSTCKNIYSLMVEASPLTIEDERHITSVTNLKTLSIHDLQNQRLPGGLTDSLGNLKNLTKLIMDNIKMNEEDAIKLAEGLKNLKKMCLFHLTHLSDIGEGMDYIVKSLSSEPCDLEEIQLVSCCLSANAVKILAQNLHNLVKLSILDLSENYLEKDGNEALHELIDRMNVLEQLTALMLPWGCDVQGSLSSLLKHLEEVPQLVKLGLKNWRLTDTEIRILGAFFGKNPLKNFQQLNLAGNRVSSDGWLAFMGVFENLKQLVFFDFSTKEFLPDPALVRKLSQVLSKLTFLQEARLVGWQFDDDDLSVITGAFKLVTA
smiles,measurement,setting,value
COc1cc(/C=C/C(=O)c2ccc(F)cc2)c(OC)cc1Br,Activity,[1],inactive
same,half-life,[2],3.13 h
same,Activity,[3],Dose-Dependent Effect
same,half-life,[4],7.43 h
same,AUC(0-t) at 24 h,[5],106 ng·h/mL
same,Activity,[6],Dose-Dependent Effect
same,Cmax,[7],82 ng/mL
same,inhibition,[8],Active
same,inhibition at 2 µM,[9],108%
same,inhibition,[10],inactive
same,Tmax,[11],6.6 min
same,half-life,[12],7.92 h
same,AUCt,[13],14.6 ng·h/mL
same,bioavailability,[14],13.8%
same,inhibition,[15],Dose-Dependent Effect
same,AUC(0-t) at 24 h,[16],15.8 ng·h/mL
same,Activity,[17],inactive
same,inhibition,[18],Dose-Dependent Effect
same,Cmax,[19],16.4 ng/mL
same,inhibition,[20],inactive
same,CL,[21],2229.2 mL/min/kg
same,inhibition,[22],inactive
same,Activity,[23],inactive
same,Activity,[24],inactive
same,inhibition,[25],inactive

# Source: ChEMBL document CHEMBL5036380, “New Highly Potent NLRP3 Inhibitors: Furanochalcone Velutone F Analogues” (ACS Med Chem Lett, 2022)
